The values that follow come from ChEMBL document CHEMBL1158477, “Synthesis, in vivo evaluation, and molecular modeling studies of new pyrazolo[5,1-c][1,2,4]benzotriazine 5-oxide derivatives. Identification of a bifunctional hydrogen bond area related to the inverse agonism” (J Med Chem, 2009).

Holding throughout (format): functional, organism-based
Holding throughout (design): dose 1 mg/kg

Test [1] concerns Mus musculus. Put plainly: Effect on ethanol-induced sleeping time in CD1 albino mouse assessed as increase in duration of loss of righting reflex at 1 mg/kg, ip preincubated 30 mins before ethanol challenge. A digest of the protocol:
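Male CD-1 mice given drug ip in saline. Ethanol 4 g/kg ip injected 30 min after drug. Duration of loss of righting reflex taken as sleep time, capped at 210 min. Mean of 15-20 mice per group.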

Test [2] concerns Mus musculus. As to the kind of experiment: Anticonvulsant activity against pentylenetetrazole-induced convulsions in CD1 albino mouse assessed as absence of convulsions at 1 mg/kg, ip preincubated for 30 mins before pentylenetetrazole challenge measured for 30 mins. A digest of the protocol: (§1)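 Male CD-1 mice (22-24 g), drug in isotonic saline given ip; PTZ 90 mg/kg sc injected 30 min after drug. Occurrence of clonic generalized convulsions noted over 30 min, with shock and convulsion latency recorded. Controls received 1% CMC.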

Test [3] has as its system Mus musculus. Put plainly: Anticonvulsant activity against pentylenetetrazole-induced shock in CD1 albino mouse assessed as absence of shocks at 1 mg/kg, ip preincubated for 30 mins before pentylenetetrazole challenge measured for 30 mins. In outline:
as §1

The subject of test [4] is Mus musculus. As to the kind of experiment: Anxiolytic activity in CD1 albino mouse at 1 mg/kg, ip after 20 mins by light/dark box test in presence of flumazenil. A digest of the protocol:
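Male CD-1 mice given drug ip in saline, tested in a light/dark box. Number of transfers between compartments and time spent in the illuminated side recorded. Flumazenil given ip at 100 mg/kg as antagonist.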

SMILES strings stand for the structures. Calls of active or inactive are those of the source. The calls are words filed in the database; no cut-off is given here.

Consider `CN1C(=O)CN=C(c2ccccc2)c2cc(Cl)ccc21`, for which the result in the test on Mus musculus [1], with Mus musculus [2] and in the test with Mus musculus [3] was Active. In addition, the result in the test on Mus musculus [4] was inactive.
